Usually Kd stands for a measure of binding affinity in units of concentration. Higher therefore signals lower affinity.

Structures are written as SMILES. The source made the active and inactive calls. The rule behind the calls is not given here.

The record followed here is ChEMBL document CHEMBL5712886, “Discovery and Characterization of GSK2801, a Selective Chemical Probe for the Bromodomains BAZ2A and BAZ2B” (J Med Chem, 2016).

In assay [1] the target is T1, Bromodomain-containing protein 9 (Homo sapiens) (UniProt Q9H8M2).
T1 sequence (whole entry): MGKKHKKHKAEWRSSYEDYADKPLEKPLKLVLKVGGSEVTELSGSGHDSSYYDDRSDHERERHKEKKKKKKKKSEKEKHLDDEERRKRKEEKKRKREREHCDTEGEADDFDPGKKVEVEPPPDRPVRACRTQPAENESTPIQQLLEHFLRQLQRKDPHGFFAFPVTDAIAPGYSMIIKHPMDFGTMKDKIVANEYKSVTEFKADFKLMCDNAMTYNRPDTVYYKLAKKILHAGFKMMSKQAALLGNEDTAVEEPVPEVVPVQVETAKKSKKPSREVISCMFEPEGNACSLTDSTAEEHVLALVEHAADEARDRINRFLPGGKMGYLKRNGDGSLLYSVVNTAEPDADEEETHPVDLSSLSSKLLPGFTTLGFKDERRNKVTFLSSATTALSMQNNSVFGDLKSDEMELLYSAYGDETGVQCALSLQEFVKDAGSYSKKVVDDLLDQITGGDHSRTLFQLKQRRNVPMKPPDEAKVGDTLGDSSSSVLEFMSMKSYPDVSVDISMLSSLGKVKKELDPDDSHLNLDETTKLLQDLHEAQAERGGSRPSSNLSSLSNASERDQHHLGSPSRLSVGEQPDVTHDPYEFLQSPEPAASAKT
Nature of the assay: Binding affinity to biotinylated C-terminal Avi/His-TEV-fused BRD9 (unknown origin) expressed in Escherichia coli by isothermal titration calorimetric analysis. For orientation: ITC needs no label: the signal is the heat of the interaction.

Assay [2] deals with T1, Bromodomain-containing protein 9 (Homo sapiens). Nature of the assay: Binding affinity to biotinylated BRD9 (unknown origin) expressed in Escherichia coli at 0.2 to 1 uM by Biolayer Interferometric analysis. The conditions noted are these: dose 0.2-1 µM. Put shortly: (§1)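 Bromodomains carrying a BirA biotin ligase targeting sequence, coexpressed with BirA in bacteria to give homogeneous in vivo biotin labelling, checked by mass spectrometry. Biotinylated proteins probed by biolayer interferometry with compound at two concentrations, 0.2 and 1.0 μM.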
For orientation: Biolayer interferometry detects binding as a change in optical thickness at a sensor tip.

The target in assay [3] is Bromodomain-containing protein 7 (Homo sapiens) (UniProt Q9NPI1). Nature of the assay: Binding affinity to biotinylated BRD7 (unknown origin) expressed in Escherichia coli at 0.2 to 1 uM by Biolayer Interferometric analysis. The settings on record: dose 0.2-1 µM. Put shortly:
as §1

Assay [4] has as its target Bromodomain testis-specific protein (Homo sapiens) (UniProt Q58F21). Nature of the assay: Binding affinity to biotinylated BRDT bromodomain-1 (unknown origin) expressed in Escherichia coli at 0.2 to 1 uM by Biolayer Interferometric analysis. The settings on record: dose 0.2-1 µM. The method in brief:
as §1

For assay [5], the target named is Bromodomain and WD repeat-containing protein 3 (Homo sapiens) (UniProt Q6RI45). Briefly: Binding affinity to biotinylated BRWD3 bromodomain-2 (unknown origin) expressed in Escherichia coli at 0.2 to 1 uM by Biolayer Interferometric analysis. The settings on record: dose 0.2-1 µM. The method in brief:
as §1

In assay [6] the target is Histone acetyltransferase p300 (Homo sapiens) (UniProt Q09472). Nature of the assay: Binding affinity to biotinylated EP300 (unknown origin) expressed in Escherichia coli at 0.2 to 1 uM by Biolayer Interferometric analysis. The settings on record: dose 0.2-1 µM. Put shortly: as §1
The target in assay [7] is ATPase family AAA domain-containing protein 2B (Homo sapiens) (UniProt Q9ULI0). Briefly: Binding affinity to biotinylated KIAA1240 (unknown origin) expressed in Escherichia coli at 0.2 to 1 uM by Biolayer Interferometric analysis. The settings on record: dose 0.2-1 µM. Put shortly:
as §1

For assay [8], the target named is Protein polybromo-1 (Homo sapiens) (UniProt Q86U86). Nature of the assay: Binding affinity to biotinylated PB1 bromodomain-1 (unknown origin) expressed in Escherichia coli at 0.2 to 1 uM by Biolayer Interferometric analysis. The conditions noted are these: dose 0.2-1 µM. Put shortly:
as §1

Assay [9] deals with T2, SWI/SNF-related matrix-associated actin-dependent regulator of chromatin subfamily A member 2 (Homo sapiens, UniProt P51531). Briefly: Binding affinity to biotinylated SMARCA2 (unknown origin) expressed in Escherichia coli at 0.2 to 1 uM by Biolayer Interferometric analysis. The settings on record: dose 0.2-1 µM. The method in brief:
as §1

Assay [10] deals with Transcription intermediary factor 1-alpha (Homo sapiens) (UniProt O15164). Briefly: Binding affinity to biotinylated TIF1 bromodomain-1 (unknown origin) expressed in Escherichia coli at 0.2 to 1 uM by Biolayer Interferometric analysis. The conditions noted are these: dose 0.2-1 µM. Put shortly:
as §1

Assay [11] has as its target SWI/SNF-related matrix-associated actin-dependent regulator of chromatin subfamily A member 4 (Homo sapiens, UniProt P51532). Briefly: Binding affinity to SMARCA4 in human HUT78 cell extract using GSK2801 affinity matrix by chemoproteomic competition binding assay. It is filed as cell-free.
Assay [12] concerns the target Transcription initiation factor TFIID subunit 1-like (Homo sapiens) (UniProt Q8IZX4). Nature of the assay: Binding affinity to biotinylated TAF1L bromodomain-2 (unknown origin) expressed in Escherichia coli at 0.2 to 1 uM by Biolayer Interferometric analysis. The settings on record: dose 0.2-1 µM. Put shortly: as §1
For assay [13], the target named is Bromodomain adjacent to zinc finger domain protein 2A (Homo sapiens) (UniProt Q9UIF9). Nature of the assay: Binding affinity to BAZ2A in human HuT78 cell extract up to 50 uM using GSK2801 affinity matrix by chemoproteomic competition binding assay. It is filed as cell-free.
For assay [14], the target named is Bromodomain adjacent to zinc finger domain protein 2B (Homo sapiens) (UniProt Q9UIF8). Briefly: Binding affinity to BAZ2B in human HuT78 cell extract up to 50 uM using GSK2801 affinity matrix by chemoproteomic competition binding assay. The class given is cell-free.
The target in assay [15] is T2, SWI/SNF-related matrix-associated actin-dependent regulator of chromatin subfamily A member 2. Briefly: Binding affinity to SMARCA2 in human HuT78 cell extract using GSK2801 affinity matrix by chemoproteomic competition binding assay. It is filed as cell-free.

T2 sequence (P51531 whole entry): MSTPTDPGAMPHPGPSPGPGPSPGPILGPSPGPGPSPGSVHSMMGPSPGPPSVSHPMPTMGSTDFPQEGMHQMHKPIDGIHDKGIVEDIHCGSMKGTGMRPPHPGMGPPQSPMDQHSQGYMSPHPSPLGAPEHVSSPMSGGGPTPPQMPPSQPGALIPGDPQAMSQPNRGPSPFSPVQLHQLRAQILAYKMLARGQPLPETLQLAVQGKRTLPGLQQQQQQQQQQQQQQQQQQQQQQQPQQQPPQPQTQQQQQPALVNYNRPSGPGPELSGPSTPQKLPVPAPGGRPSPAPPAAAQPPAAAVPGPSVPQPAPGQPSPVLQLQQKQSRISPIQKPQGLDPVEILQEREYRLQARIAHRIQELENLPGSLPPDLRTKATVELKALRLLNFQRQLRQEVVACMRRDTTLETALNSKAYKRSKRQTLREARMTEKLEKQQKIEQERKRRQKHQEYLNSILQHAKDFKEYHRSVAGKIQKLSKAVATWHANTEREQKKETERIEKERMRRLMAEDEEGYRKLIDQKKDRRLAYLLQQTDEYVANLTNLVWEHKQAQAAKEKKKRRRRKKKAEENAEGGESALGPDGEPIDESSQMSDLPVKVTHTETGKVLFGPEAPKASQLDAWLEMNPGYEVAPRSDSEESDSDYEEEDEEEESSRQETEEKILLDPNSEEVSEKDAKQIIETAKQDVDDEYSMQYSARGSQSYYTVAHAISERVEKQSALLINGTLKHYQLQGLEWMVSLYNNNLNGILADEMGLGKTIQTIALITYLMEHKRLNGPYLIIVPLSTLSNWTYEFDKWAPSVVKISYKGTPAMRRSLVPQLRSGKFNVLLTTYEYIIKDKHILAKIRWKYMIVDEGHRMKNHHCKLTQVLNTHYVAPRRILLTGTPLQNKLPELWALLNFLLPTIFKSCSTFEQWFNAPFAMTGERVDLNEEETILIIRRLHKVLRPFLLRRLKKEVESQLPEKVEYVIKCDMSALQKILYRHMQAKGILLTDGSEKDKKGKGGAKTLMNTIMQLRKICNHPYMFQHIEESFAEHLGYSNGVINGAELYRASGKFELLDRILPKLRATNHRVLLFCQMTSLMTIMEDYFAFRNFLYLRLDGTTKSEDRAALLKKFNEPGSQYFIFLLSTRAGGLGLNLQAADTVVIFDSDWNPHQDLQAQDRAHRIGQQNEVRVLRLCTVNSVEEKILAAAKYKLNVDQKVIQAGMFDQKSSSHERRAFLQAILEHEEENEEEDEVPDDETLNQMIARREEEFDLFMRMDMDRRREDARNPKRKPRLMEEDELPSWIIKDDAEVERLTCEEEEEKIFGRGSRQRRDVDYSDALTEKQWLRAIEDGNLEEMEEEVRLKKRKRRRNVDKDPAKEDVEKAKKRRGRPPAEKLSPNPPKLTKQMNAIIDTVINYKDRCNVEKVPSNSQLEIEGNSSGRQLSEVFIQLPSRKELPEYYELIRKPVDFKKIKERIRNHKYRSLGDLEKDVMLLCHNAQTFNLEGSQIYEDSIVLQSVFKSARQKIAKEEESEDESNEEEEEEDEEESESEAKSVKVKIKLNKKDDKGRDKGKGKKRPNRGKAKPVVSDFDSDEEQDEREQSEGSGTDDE
Histone acetyltransferase p300 (Homo sapiens), sequence (Q09472 whole entry, the tested form may be a part): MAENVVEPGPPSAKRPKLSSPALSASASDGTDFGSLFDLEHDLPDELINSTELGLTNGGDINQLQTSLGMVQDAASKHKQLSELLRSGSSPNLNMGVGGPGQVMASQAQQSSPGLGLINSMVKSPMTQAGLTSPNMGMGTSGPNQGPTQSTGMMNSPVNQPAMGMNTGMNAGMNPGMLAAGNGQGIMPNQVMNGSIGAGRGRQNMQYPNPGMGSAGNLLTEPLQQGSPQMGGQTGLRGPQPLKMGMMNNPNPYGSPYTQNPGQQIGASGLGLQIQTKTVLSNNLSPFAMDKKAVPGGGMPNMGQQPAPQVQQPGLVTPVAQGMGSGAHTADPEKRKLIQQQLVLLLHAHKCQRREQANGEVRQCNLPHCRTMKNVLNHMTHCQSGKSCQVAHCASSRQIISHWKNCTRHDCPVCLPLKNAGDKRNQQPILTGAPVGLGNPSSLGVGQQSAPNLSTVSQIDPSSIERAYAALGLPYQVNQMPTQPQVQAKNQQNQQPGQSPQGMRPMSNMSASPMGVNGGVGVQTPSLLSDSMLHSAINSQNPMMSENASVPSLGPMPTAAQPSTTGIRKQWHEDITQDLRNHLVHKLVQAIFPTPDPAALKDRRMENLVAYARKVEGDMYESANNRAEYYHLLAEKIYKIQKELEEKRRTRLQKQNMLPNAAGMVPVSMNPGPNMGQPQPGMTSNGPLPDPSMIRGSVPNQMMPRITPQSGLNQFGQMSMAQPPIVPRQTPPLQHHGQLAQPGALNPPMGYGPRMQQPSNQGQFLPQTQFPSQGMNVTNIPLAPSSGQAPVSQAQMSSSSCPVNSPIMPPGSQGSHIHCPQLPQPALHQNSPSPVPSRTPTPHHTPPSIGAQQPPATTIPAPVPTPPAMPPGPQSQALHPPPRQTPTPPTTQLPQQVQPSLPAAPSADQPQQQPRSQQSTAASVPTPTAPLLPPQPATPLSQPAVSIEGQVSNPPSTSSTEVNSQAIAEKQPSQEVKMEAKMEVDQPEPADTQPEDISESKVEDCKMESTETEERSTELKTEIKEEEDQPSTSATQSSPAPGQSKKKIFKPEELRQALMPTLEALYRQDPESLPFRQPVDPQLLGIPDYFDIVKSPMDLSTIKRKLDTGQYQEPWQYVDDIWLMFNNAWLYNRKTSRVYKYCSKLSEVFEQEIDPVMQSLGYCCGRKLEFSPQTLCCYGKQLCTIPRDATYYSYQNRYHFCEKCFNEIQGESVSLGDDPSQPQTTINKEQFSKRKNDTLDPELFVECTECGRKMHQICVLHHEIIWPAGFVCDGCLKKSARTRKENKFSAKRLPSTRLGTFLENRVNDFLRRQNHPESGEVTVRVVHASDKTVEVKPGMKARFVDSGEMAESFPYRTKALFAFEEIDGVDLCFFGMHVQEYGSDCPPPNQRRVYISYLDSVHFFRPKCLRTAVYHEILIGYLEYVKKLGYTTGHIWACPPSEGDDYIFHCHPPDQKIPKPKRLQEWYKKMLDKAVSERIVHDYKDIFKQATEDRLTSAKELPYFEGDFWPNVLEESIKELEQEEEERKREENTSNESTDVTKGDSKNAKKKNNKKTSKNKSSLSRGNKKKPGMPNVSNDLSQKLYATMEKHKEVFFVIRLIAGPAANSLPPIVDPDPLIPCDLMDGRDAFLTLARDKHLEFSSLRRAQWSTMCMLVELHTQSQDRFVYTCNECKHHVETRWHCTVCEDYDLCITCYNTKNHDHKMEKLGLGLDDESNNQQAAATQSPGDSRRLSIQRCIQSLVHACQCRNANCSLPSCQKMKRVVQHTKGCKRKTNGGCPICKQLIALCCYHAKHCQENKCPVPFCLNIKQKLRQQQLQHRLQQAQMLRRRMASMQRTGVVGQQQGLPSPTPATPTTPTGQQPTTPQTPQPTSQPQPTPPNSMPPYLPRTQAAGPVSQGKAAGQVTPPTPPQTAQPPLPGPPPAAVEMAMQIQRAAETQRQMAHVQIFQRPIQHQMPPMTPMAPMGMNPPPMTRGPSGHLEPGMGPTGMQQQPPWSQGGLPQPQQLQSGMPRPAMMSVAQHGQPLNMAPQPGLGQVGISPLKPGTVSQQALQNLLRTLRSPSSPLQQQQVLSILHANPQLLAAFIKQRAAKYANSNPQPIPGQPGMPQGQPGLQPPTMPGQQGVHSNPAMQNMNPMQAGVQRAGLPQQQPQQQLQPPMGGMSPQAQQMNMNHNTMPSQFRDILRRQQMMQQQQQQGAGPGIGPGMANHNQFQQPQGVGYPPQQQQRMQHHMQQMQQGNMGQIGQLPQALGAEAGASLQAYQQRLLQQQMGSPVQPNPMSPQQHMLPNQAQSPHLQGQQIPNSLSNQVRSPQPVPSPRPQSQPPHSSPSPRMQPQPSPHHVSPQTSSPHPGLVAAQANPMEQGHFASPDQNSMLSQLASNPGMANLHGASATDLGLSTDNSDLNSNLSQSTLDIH
Bromodomain-containing protein 7 (Homo sapiens), sequence (Q9NPI1 whole entry): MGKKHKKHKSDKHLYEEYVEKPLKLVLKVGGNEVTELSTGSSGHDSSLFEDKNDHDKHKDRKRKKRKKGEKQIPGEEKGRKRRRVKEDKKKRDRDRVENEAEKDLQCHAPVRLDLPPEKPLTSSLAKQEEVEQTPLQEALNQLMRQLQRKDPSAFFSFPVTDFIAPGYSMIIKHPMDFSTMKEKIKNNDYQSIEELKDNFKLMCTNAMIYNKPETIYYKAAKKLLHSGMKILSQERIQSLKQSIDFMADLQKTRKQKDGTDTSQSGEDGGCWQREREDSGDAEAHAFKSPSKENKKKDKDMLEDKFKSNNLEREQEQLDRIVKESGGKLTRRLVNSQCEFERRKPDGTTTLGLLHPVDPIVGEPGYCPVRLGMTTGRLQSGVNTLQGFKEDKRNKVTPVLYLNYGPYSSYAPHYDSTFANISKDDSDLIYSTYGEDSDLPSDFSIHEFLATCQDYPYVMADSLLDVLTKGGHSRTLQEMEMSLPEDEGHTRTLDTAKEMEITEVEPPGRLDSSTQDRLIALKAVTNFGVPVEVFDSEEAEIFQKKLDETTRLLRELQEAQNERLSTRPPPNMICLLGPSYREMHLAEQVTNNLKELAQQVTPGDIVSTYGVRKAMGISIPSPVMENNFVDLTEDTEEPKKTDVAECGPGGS

Regarding `CCCOc1ccn2c(C(C)=O)cc(-c3ccccc3S(C)(=O)=O)c2c1`, the Kb in assay [1] is 0.826 10^6/M. The result in [2] was Active. Moreover, the result in assay [3], in assay [4], in assay [5], in [6], in assay [7] and in assay [8] was inactive. Further, the result in assay [9] and in assay [10] was inactive.

On to `CCCOc1ccn2c(C(C)=O)cc(-c3cccc(OC)c3)c2c1`, for which the outcome in assay [2] was Active. The Kd in assay [11] and in assay [15] was 15.8 µM each time. Besides, the result in [3], in assay [4], in assay [5], in [6], in assay [7] and in assay [8] was inactive. The outcome in assay [9], in [12], in assay [10], in [13] and in [14] was inactive.
